Laboratory results from ChEMBL document CHEMBL4689842, “EUbOPEN Chemogenomics Library wave 1” (2021).

Test system: U2OS
Assay: Multiplex assay against U2OS
Assay type: toxicity, cell-based
Conditions: human
How it was run: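 At seeding, live cells were stained with Hoechst33342, BioTracker Green Microtubule Cytoskeleton Dye, MitoTracker Red and Annexin V Alexa Fluor 680. After compound addition they were imaged on a CQ1 microscope at 37°C and 5% CO2, and CellPathfinder machine-learning gating sorted them into Hoechst high-intensity objects or normal cells, with normal cells further split into healthy, pyknosed or fragmented nuclei and pyknosed cells into mitotic or apoptotic. Tubulin, mitochondrial-mass and membrane-permeability phenotypes are given as per cents of cells with healthy nuclei.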

[1] = 12 h, 1 µM, compound concentration 1 uM, replicate 1
[2] = 12 h, 1 µM, compound concentration 1 uM, replicate 2
[3] = 12 h, 10 µM, compound concentration 10 uM, replicate 1
[4] = 12 h, 10 µM, compound concentration 10 uM, replicate 2
[5] = 24 h, 1 µM, compound concentration 1 uM, replicate 1
[6] = 24 h, 1 µM, compound concentration 1 uM, replicate 2
[7] = 24 h, 10 µM, compound concentration 10 uM, replicate 1
[8] = 24 h, 10 µM, compound concentration 10 uM, replicate 2
[9] = 48 h, 1 µM, compound concentration 1 uM, replicate 1
[10] = 48 h, 1 µM, compound concentration 1 uM, replicate 2
[11] = 48 h, 10 µM, compound concentration 10 uM, replicate 1
[12] = 48 h, 10 µM, compound concentration 10 uM, replicate 2

CCOC(=O)c1c(C)[nH]c2ccc3c(c12)CN1CCc2cc(OC)ccc2C1O3 (stereo not drawn)
Population Apoptotic (%) [1]: 72% | Population Fragmented Nuclei (%) [1]: 9% | Population Healthy Nuclei (%) [1]: 81% | Population Hoechst High Intensity Objects (%) [1]: 5% | Population Membrane Permeable-Phenotype (%) [1]: 6% | Population Mitochondria Different-Phenotype (%) [1]: 78% | Population Mitotic Cells (%) [1]: 27% | Population Normal (%) [1]: 94% | Population Pyknosed Nuclei (%) [1]: 8% | Population Tubulin-Different-Phenotype (%) [1]: 72% | Total Cell Count [1]: 123 | Population Apoptotic (%) [2]: 9% | Population Healthy Nuclei (%) [2]: 76% | Population Hoechst High Intensity Objects (%) [2]: 9% | Population Membrane Permeable-Phenotype (%) [2]: 3% | Population Mitochondria Different-Phenotype (%) [2]: 70% | Population Mitotic Cells (%) [2]: 90% | Population Normal (%) [2]: 90% | Population Pyknosed Nuclei (%) [2]: 14% | Population Tubulin-Different-Phenotype (%) [2]: 62% | Total Cell Count [2]: 65 | Population Apoptotic (%) [3]: 73% | Population Fragmented Nuclei (%) [3]: 9% | Population Healthy Nuclei (%) [3]: 68% | Population Hoechst High Intensity Objects (%) [3]: 5% | Population Membrane Permeable-Phenotype (%) [3]: 68% | Population Mitotic Cells (%) [3]: 26% | Population Normal (%) [3]: 94% | Total Cell Count [3]: 135 | Population Apoptotic (%) [4]: 80% | Population Fragmented Nuclei (%) [4]: 2% | Population Healthy Nuclei (%) [4]: 75% | Population Hoechst High Intensity Objects (%) [4]: 11% | Population Membrane Permeable-Phenotype (%) [4]: 70% | Population Mitochondria Different-Phenotype (%) [4]: 100% | Population Mitotic Cells (%) [4]: 20% | Population Normal (%) [4]: 88% | Population Pyknosed Nuclei (%) [4]: 22% | Population Tubulin-Different-Phenotype (%) [4]: 100% | Total Cell Count [4]: 84 | Population Apoptotic (%) [5]: 41% | Population Fragmented Nuclei (%) [5]: 8% | Population Healthy Nuclei (%) [5]: 79% | Population Hoechst High Intensity Objects (%) [5]: 5% | Population Membrane Permeable-Phenotype (%) [5]: 3% | Population Mitochondria Different-Phenotype (%) [5]: 68% | Population Mitotic Cells (%) [5]: 58% | Population Normal (%) [5]: 94% | Population Pyknosed Nuclei (%) [5]: 12% | Population Tubulin-Different-Phenotype (%) [5]: 40% | Total Cell Count [5]: 127 | Population Apoptotic (%) [6]: 8% | Population Fragmented Nuclei (%) [6]: 9% | Population Healthy Nuclei (%) [6]: 75% | Population Membrane Permeable-Phenotype (%) [6]: 1% | Population Mitochondria Different-Phenotype (%) [6]: 58% | Population Mitotic Cells (%) [6]: 91% | Population Pyknosed Nuclei (%) [6]: 14% | Population Tubulin-Different-Phenotype (%) [6]: 35% | Total Cell Count [6]: 65 | Population Apoptotic (%) [7]: 90% | Population Fragmented Nuclei (%) [7]: 13% | Population Healthy Nuclei (%) [7]: 49% | Population Hoechst High Intensity Objects (%) [7]: 4% | Population Membrane Permeable-Phenotype (%) [7]: 78% | Population Mitochondria Different-Phenotype (%) [7]: 100% | Population Mitotic Cells (%) [7]: 9% | Population Normal (%) [7]: 95% | Population Pyknosed Nuclei (%) [7]: 37% | Population Tubulin-Different-Phenotype (%) [7]: 100% | Total Cell Count [7]: 143 | Population Apoptotic (%) [8]: 89% | Population Fragmented Nuclei (%) [8]: 6% | Population Healthy Nuclei (%) [8]: 52% | Population Hoechst High Intensity Objects (%) [8]: 11% | Population Membrane Permeable-Phenotype (%) [8]: 83% | Population Mitotic Cells (%) [8]: 10% | Population Normal (%) [8]: 88% | Population Pyknosed Nuclei (%) [8]: 41% | Total Cell Count [8]: 87 | Population Apoptotic (%) [9]: 44% | Population Fragmented Nuclei (%) [9]: 7% | Population Healthy Nuclei (%) [9]: 83% | Population Hoechst High Intensity Objects (%) [9]: 2% | Population Membrane Permeable-Phenotype (%) [9]: 1% | Population Mitochondria Different-Phenotype (%) [9]: 22% | Population Mitotic Cells (%) [9]: 55% | Population Normal (%) [9]: 97% | Population Pyknosed Nuclei (%) [9]: 9% | Population Tubulin-Different-Phenotype (%) [9]: 13% | Total Cell Count [9]: 115 | Population Apoptotic (%) [10]: 41% | Population Fragmented Nuclei (%) [10]: 8% | Population Healthy Nuclei (%) [10]: 81% | Population Hoechst High Intensity Objects (%) [10]: 7% | Population Membrane Permeable-Phenotype (%) [10]: 9% | Population Mitochondria Different-Phenotype (%) [10]: 27% | Population Mitotic Cells (%) [10]: 58% | Population Normal (%) [10]: 92% | Population Pyknosed Nuclei (%) [10]: 10% | Population Tubulin-Different-Phenotype (%) [10]: 19% | Total Cell Count [10]: 67 | Population Apoptotic (%) [11]: 100% | Population Fragmented Nuclei (%) [11]: 13% | Population Healthy Nuclei (%) [11]: 50% | Population Hoechst High Intensity Objects (%) [11]: 6% | Population Membrane Permeable-Phenotype (%) [11]: 88% | Population Mitotic Cells (%) [11]: 0% | Population Normal (%) [11]: 93% | Population Pyknosed Nuclei (%) [11]: 35% | Population Tubulin-Different-Phenotype (%) [11]: 100% | Total Cell Count [11]: 196 | Population Apoptotic (%) [12]: 84% | Population Fragmented Nuclei (%) [12]: 14% | Population Healthy Nuclei (%) [12]: 45% | Population Hoechst High Intensity Objects (%) [12]: 14% | Population Membrane Permeable-Phenotype (%) [12]: 81% | Population Mitochondria Different-Phenotype (%) [12]: 100% | Population Mitotic Cells (%) [12]: 15% | Population Normal (%) [12]: 85% | Population Pyknosed Nuclei (%) [12]: 39% | Population Tubulin-Different-Phenotype (%) [12]: 95% | Total Cell Count [12]: 121
